Most compounds without a hit are left out; they make up all but 4.8% or so of the library.
PAFAH2 FP inh = PAFAH2 (human) inhibition; Q99487; recombinant PAFAH2, FP-rhodamine activity probe, fluorescence polarization; inhibition, % at 3.39 µM; actives 0.99% (n = 340,000); AID 492956;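 active = inhibition above the mean over all tested compounds plus 3 SD, cut at about 30% in these data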;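 also: inhibitors block probe labeling of enzyme so polarization drops; 0% = enzyme with DMSO and 100% = wells lacking PAFAH2 protein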
pPAFAH FP inh = inhibitors of human plasma PAF acetylhydrolase (pPAFAH). recombinant pPAFAH, FP-rhodamine probe fluorescence polarization. AID 463082. Q13093. actives 1.5% (n = 330,000). inhibition, % at 3.39 µM;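 active = inhibition above the mean inhibition across the screen plus 3 SD, cut at about 25% in these data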;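 also: inhibitors block binding of the rhodamine activity-based probe so polarization drops; 0% = enzyme with DMSO and 100% = wells lacking pPAFAH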
Target sequence (Q13093 whole entry, looked up): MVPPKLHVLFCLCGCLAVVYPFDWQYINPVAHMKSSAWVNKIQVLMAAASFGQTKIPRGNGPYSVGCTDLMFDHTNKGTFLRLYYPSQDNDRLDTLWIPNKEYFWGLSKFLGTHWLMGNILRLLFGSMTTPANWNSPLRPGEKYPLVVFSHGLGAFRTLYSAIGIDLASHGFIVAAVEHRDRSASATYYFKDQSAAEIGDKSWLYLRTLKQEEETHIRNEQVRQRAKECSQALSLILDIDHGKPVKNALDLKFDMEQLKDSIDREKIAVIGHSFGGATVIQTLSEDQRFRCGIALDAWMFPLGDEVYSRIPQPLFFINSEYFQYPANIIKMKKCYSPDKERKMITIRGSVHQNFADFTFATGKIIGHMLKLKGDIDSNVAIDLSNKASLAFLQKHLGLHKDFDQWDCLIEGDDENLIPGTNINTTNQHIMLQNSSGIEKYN
PAFAH1B2 FP inh = inhibitors of human PAFAH1B2; AID 492953; P68402; inhibition, % at 3.39 µM; recombinant PAFAH1B2, FP-rhodamine activity probe, fluorescence polarization; actives 1.2% (n = 340,000);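 active = inhibition above the mean of all tested compounds plus 3 SD, cut at about 24% in these data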;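 also: 0% = enzyme with DMSO and 100% = wells lacking PAFAH1B2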
UCH37 DUB inh = human UCH37 deubiquitinating enzyme inhibition | inhibition, % (no concentration beside the values) | actives 0.33% (n = 330,000) | AID 588478 | purified proteasome/UCH37, Ub-AMC cleavage fluorescence;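 active = mean inhibition over replicate wells above about 20%, limit read from the data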;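 also: 0% = compound-free wells with enzyme and 100% = wells lacking proteasome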
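system = Proteasome-associated human UCH37 deubiquitinase | amount = 0.15 nM proteasome as dispensed | medium = pH 7.4 Tris-HCl (50 mM) with ovalbumin, ATP-MgCl2, DTT | incubation = 30 min preincubation with enzyme, 25 min cleavage at room temperature | detection = AMC fluorescence 355/460 nm | read-out basis = percent inhibition | controls = no-proteasome and no-compound wells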
NR3A LBD binder = modulates the human NR3A ligand-binding domain | actives 2.5% (n = 340,000) | AID 1259313 | Tm shift relative to glycine control, % at 25 µM | NR3A LBD differential scanning fluorimetry, Tm shift; 0% = protein alone, 100% = glycine-bound protein;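 active = melting temperature shift of at least 10% of the positive control shift, at one fixed dose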
PAFAH1B3 FP inh = blocks human PAF acetylhydrolase 1B catalytic subunit 3; recombinant PAFAH1B3, FP-rhodamine probe, fluorescence polarization; inhibition, % at 3.39 µM; actives 0.28% (n = 340,000); AID 492972;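 active = inhibition above the screen-wide average of all tested compounds plus 3 SD, cut at about 25% in these data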;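 also: 0% = enzyme with DMSO only and 100% = wells lacking PAFAH1B3 protein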
Target sequence (Q15102 whole entry, looked up): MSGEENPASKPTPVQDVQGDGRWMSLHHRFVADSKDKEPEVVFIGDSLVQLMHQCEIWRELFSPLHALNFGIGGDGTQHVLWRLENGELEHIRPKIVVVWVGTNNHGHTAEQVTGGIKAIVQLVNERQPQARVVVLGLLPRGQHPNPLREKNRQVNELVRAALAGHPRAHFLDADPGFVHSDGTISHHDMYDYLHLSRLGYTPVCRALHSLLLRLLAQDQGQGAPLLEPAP
UCH37 reconfirm = reconfirmed inhibitor of human deubiquitinase UCH37; shares compounds with UCH37 DUB inh; Proteasome-bound UCH37, Ub-AMC cleavage fluorescence; inhibition, % at 20 µM; actives 27% (n = 480); AID 624100;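 active = average inhibition over replicates above about 50%, so the earlier screening hit is confirmed, limit read from the data; inactive = the rest, counted as false positives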;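 also: based on cleavage rate fitted by regression over a 30 min kinetic read; 0% = proteasome plus Ub-AMC and 100% = Ub-AMC without proteasome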
Active calls of the source: *.

How did CC[C@]1(c2cccc(C)c2)C(=O)N(C(=O)OC)N1C(=O)OC do in these assays?
PAFAH2 FP inh: 0; pPAFAH FP inh: -1; PAFAH1B2 FP inh: 7; UCH37 DUB inh: 35*; NR3A LBD binder: 4; PAFAH1B3 FP inh: 9; UCH37 reconfirm: -6

Results for CN(C)c1ccc(C(=O)NN=Cc2cc(Br)cc(Br)c2O)cc1 ?
UCH37 DUB inh: 5

How did CCOC(=O)/C=C(\C)Sc1cc(O)c2ccccc2c1O do in these assays?
PAFAH2 FP inh: 31*; PAFAH1B2 FP inh: 19; UCH37 DUB inh: 81*; NR3A LBD binder: -1; PAFAH1B3 FP inh: 36*; UCH37 reconfirm: 82*

What do the screens show for `CC1=NN(c2ccccc2)C(=O)/C1=C/C=C/C=C/N(C)C`?
PAFAH2 FP inh: -53; pPAFAH FP inh: 9; PAFAH1B2 FP inh: -29; UCH37 DUB inh: 32*; NR3A LBD binder: -4; PAFAH1B3 FP inh: -39; UCH37 reconfirm: 30

How did COc1ccc(C=NNC(=O)c2nc(Cl)c(Cl)c(N)c2Cl)cc1COc1ccccc1F do in these assays?
UCH37 DUB inh: -205

What do the screens show for `COc1ccc(NC(=O)CCN2CCN(S(=O)(=O)c3ccc(Br)cc3)CC2)cc1`?
PAFAH2 FP inh: 1; pPAFAH FP inh: 8; PAFAH1B2 FP inh: 21; UCH37 DUB inh: 4; NR3A LBD binder: 2; PAFAH1B3 FP inh: -3

How did CCCCCc1ccc(OCCCC[n+]2ccc(C)cc2)c(CCCCC)c1 do in these assays?
PAFAH2 FP inh: 0; pPAFAH FP inh: 1; PAFAH1B2 FP inh: 5; UCH37 DUB inh: 29*; NR3A LBD binder: -4; PAFAH1B3 FP inh: 5; UCH37 reconfirm: 43

Results for CC(C)=CCCC(C)NC(=O)NC1CCCCC1 (centres undefined) ?
PAFAH2 FP inh: -2; pPAFAH FP inh: -1; PAFAH1B2 FP inh: 3; UCH37 DUB inh: 21*; NR3A LBD binder: 2; PAFAH1B3 FP inh: -2; UCH37 reconfirm: 67*

What do the screens show for `O=C(NN=Cc1ccc2c(c1)OCO2)c1sc2cc(Cl)ccc2c1Cl`?
UCH37 DUB inh: -7

What do the screens show for `Cc1[nH]c2c(C)cccc2c1CC(=O)O`?
PAFAH2 FP inh: 16; pPAFAH FP inh: 1; PAFAH1B2 FP inh: 6; UCH37 DUB inh: 1; NR3A LBD binder: 1; PAFAH1B3 FP inh: 7

Results for CCOC(=O)COc1cc2c(C(=O)OCC)c(C)oc2cc1Br ?
PAFAH2 FP inh: 1; pPAFAH FP inh: 8; PAFAH1B2 FP inh: 5; UCH37 DUB inh: 3; NR3A LBD binder: -1; PAFAH1B3 FP inh: 4

Results for Cc1ccc(C(C[N+](=O)[O-])c2c(C)[nH]n(-c3ccccc3)c2=O)cc1 (centres undefined) ?
PAFAH2 FP inh: -7; pPAFAH FP inh: 7; PAFAH1B2 FP inh: 5; UCH37 DUB inh: 53*; NR3A LBD binder: 6; PAFAH1B3 FP inh: 9; UCH37 reconfirm: 4

What do the screens show for `CC(=O)Oc1c(Br)cc(N(C(C)=O)S(=O)(=O)c2ccccc2)c2ccccc12`?
PAFAH2 FP inh: 10; pPAFAH FP inh: 9; PAFAH1B2 FP inh: 4; UCH37 DUB inh: 36*; NR3A LBD binder: -3; PAFAH1B3 FP inh: 13; UCH37 reconfirm: 9

Results for Cc1c(Cc2ccccc2)sc(N=Cc2ccc3ccccc3c2)c1C(N)=O ?
UCH37 DUB inh: -106

What do the screens show for `CN1CCS/C1=C\C=C1/SC(=S)N(CC(=O)O)C1=O`?
PAFAH2 FP inh: -9; PAFAH1B2 FP inh: -2; UCH37 DUB inh: 39*; NR3A LBD binder: 0; PAFAH1B3 FP inh: 0; UCH37 reconfirm: 38

What do the screens show for `Cc1ccc(S(=O)(=O)NCc2n[nH]c(=S)n2C)cc1`?
PAFAH2 FP inh: 8; pPAFAH FP inh: 2; PAFAH1B2 FP inh: 5; UCH37 DUB inh: 2; NR3A LBD binder: -1; PAFAH1B3 FP inh: 0

How did COc1ccc(NC(=O)/C=C/c2c(Cl)nc3ccccn23)cc1 do in these assays?
PAFAH2 FP inh: 0; pPAFAH FP inh: 4; PAFAH1B2 FP inh: 3; UCH37 DUB inh: 37*; NR3A LBD binder: 17*; PAFAH1B3 FP inh: 10; UCH37 reconfirm: 9

Results for CCc1ccc(N2CC(C(=O)NN=Cc3ccccc3)CC2=O)cc1 (centres undefined) ?
UCH37 DUB inh: 4

What do the screens show for `O=C(NN=Cc1cccc([N+](=O)[O-])c1)c1cc(-c2ccccc2)nc2ccccc12`?
UCH37 DUB inh: 0

What do the screens show for `COc1ccccc1C1/C(=C(\O)c2ccc3c(c2)OCCO3)C(=O)C(=O)N1CCCn1ccnc1` (centres undefined)?
PAFAH2 FP inh: 4; pPAFAH FP inh: 7; PAFAH1B2 FP inh: 2; UCH37 DUB inh: 42*; NR3A LBD binder: -1; PAFAH1B3 FP inh: 5; UCH37 reconfirm: 33

Results for CCc1nnc(NN=Cc2ccc(O)c(OC)c2)n1N ?
UCH37 DUB inh: 5

What do the screens show for `N#C/C(=C\c1ccc(N2CCCCC2)o1)C(N)=O`?
PAFAH2 FP inh: 3; pPAFAH FP inh: 5; PAFAH1B2 FP inh: 2; UCH37 DUB inh: 30*; NR3A LBD binder: 2; PAFAH1B3 FP inh: -1; UCH37 reconfirm: 26

Results for Cc1ccc(N2CC(C(=O)NCCC3=CCCCC3)CC2=O)cc1 (centres undefined) ?
PAFAH2 FP inh: -1; pPAFAH FP inh: -8; PAFAH1B2 FP inh: 6; UCH37 DUB inh: 41*; NR3A LBD binder: 2; PAFAH1B3 FP inh: 6; UCH37 reconfirm: 55*

Results for Cc1ccccc1C=Nn1c(-c2ccccn2)n[nH]c1=S ?
UCH37 DUB inh: 2

What do the screens show for `Clc1ccc(C2=NNC(=NCC3CCCO3)SC2)cc1` (centres undefined)?
PAFAH2 FP inh: 0; pPAFAH FP inh: 3; PAFAH1B2 FP inh: 7; UCH37 DUB inh: 51*; NR3A LBD binder: -2; PAFAH1B3 FP inh: 1; UCH37 reconfirm: 4

What do the screens show for `C/C(C=Nn1c(C)n[nH]c1=S)=C/c1ccccc1`?
UCH37 DUB inh: 1

How did CCOC(=O)c1sc(=S)n(CC)c1N do in these assays?
PAFAH2 FP inh: -5; pPAFAH FP inh: 8; PAFAH1B2 FP inh: 2; UCH37 DUB inh: 52*; NR3A LBD binder: -1; PAFAH1B3 FP inh: 5; UCH37 reconfirm: 25

Screening results deposited in PubChem by several laboratories.
